The list is not random: actives were taken first. Their share in the collection is about 5.1%.
STAT3 blocker = IL-6 driven STAT3 reporter inhibitors, primary screen, U3A cells, luciferase, luminescence, MLSCN library; AID 862, 2007; IL-6 STAT3-luciferase reporter; host cell line lacks STAT1; inhibition, % at 5.5 µM; 190,000 compounds, 0.89% hits;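 active = inhibition above the mean inhibition across all screened compounds plus 3 SD, cut at about 44% in these data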;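 note: 0% = DMSO only wells and 100% = 100 µM nifuroxazide control wells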
APP 5'UTR act = activators of APP 5'UTR luciferase reporter, primary screen, SH-SY5Y cells | SH-SY5Y APP 5'UTR luciferase reporter, luminescence; zero percent = DMSO vehicle wells | activation, % at 2 µM | 190,000 compounds, 1% hits | AID 1276, 2008;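 active = activation above a set limit, based on mean plus 3 SD of controls, cut at about 140% in these data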
STAT1 act = STAT1 signaling activators, primary screen, cell-based, HTS, luciferase reporter; NIH 3T3 STAT1-luciferase reporter, IFN-gamma, luminescence; 100% = IFN-gamma alone, no compound; activation (% of control), % at 5.5 µM; 200,000 compounds, 2.6% hits; AID 932, 2007;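 active = activation above the screen-wide mean activation plus 3 SD, cut at about 130% in these data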;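 note: raw ratio to IFN-gamma control signal so 100% means no change and 0% no light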
STAT1 blocker = STAT1 signaling inhibitors, primary screen, cell-based, HTS, luciferase reporter | 200,000 compounds, 0.35% hits | inhibition, % at 5.5 µM | AID 920, 2007 | NIH 3T3 STAT1-luciferase reporter, IFN-gamma, luminescence;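 active = inhibition above a set limit, the mean inhibition across all tested compounds plus 3 SD, cut at about 34% in these data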;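 note: 0% = IFN-gamma with DMSO and 100% = IFN-gamma with 300 µM nifuroxazide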
STAT3 act = IL-6 driven STAT3 reporter potentiators, primary screen, U3A cells, luciferase, luminescence, MLSCN library; 190,000 compounds, 0.91% hits; IL-6 STAT3-luciferase reporter; 100% = signal with IL-6 EC80 alone; activation (% of control), % at 5.6 µM;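 active = activation above the screen-wide mean of compound activation plus 3 SD, cut at about 130% in these data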;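 note: 0% = background luminescence of wells with medium and substrate only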
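Test system: human U3A cells carrying STAT3-luciferase construct; control set: IL-6-only wells as 100% reference; timing: compound pre-incubation 1 h before IL-6, then 6 h stimulation at 37 °C; also added: IL-6 stimulus at 33 ng/mL final; evaluation: % activation versus median of IL-6-stimulated wells; detection: reporter luminescence signal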
NF-kB expr up = activators of NF-kB expression in neurons, primary screen, cell-based, HTS. human neuronal cells, NF-kB reporter expression; stronger effect = higher value. 190,000 compounds, 1.6% hits. fold change at 12.5 µM; in the data active = fold change above about 3.3
* hit, by the source's call; / = no result given.

SMILES	STAT3 blocker	APP 5'UTR act	STAT1 act	STAT1 blocker	STAT3 act	NF-kB expr up
Cc1ccc2nc(-c3ccccc3)c(-c3ccccc3)nc2c1	9.2	-10.1	105.4	-7.5	95.9	1.12
Cc1ccc(-n2nnc(-c3cnc4ccccc4c3)n2)cc1	/	194.0*	106.0	-4.9	/	4.5*
Clc1ccc(-c2cnc3ccccc3n2)cc1	-16.1	135.2*	113.3	-11.5	110.7	3.32*
Cc1ccc(C(=O)/C=C/Nc2ccccc2C(N)=O)o1	7.7	29.6	120.5	-22.2	95.8	1.36
COC(=O)c1cc([N+](=O)[O-])c(-n2ccnc2)c([N+](=O)[O-])c1	2.1	4.2	92.4	8.6	96.5	1.19
Cc1cc(C(=O)CSc2nc(N)cc(N)n2)c(C)n1-c1cccc(F)c1	11.7	5.8	99.0	0.5	91.3	1.38
CC(=O)c1cccc(NC(=O)c2noc3c2CCc2ccccc2-3)c1	26.8	169.4*	123.2	-27.6	82.7	1.65
CCOC(=O)CNC(=O)CSc1nnc(NC(=O)c2ccc(C)cc2)s1	72.4*	36.6	44.4	59.1*	39.4	2.75
O=S1(=O)N=C2CCCCCN2C(c2ccc(Br)cc2)N1 (configuration not stated)	3.4	-6.8	97.9	2.9	97.7	1.22
COc1ccc(OC)c(N=c2oc3cc(O)ccc3cc2C(N)=O)c1	18.1	-13.8	116.3	-17.6	87.6	0.24
Cc1nc(-c2ccc(NC(=O)CC(C)C)cc2)cs1	27.3	40.7	129.3*	-32.2	78.9	1.09
CCC(=O)N1N=C(c2ccc(NS(C)(=O)=O)cc2)CC1c1ccc(N(C)C)cc1 (configuration not stated)	-5.8	23.6	128.6*	-33.8	111.0	2.04
C=CCn1c(SCc2c(C(=O)OC)sc(N)c2C(=O)OC)nnc1-c1ccc(Br)cc1	4.0	9.1	100.8	-0.9	94.3	0.7
Cc1ccsc1C(=O)NNC(=O)C1CCCCC1C(=O)O (configuration not stated)	16.5	96.7	129.4*	-43.2	89.2	1.38
CC1=CC(=C2C(=O)c3ccccc3C2=O)C=C(C)N1C	24.4	48.3	135.4*	-38.9	82.2	2.27
CNC(=S)Nc1ccc(C(N)=O)cc1	4.3	-20.1	94.2	4.3	102.5	1.3
O=c1oc(-c2cc3ccccc3o2)nc2sc3c(c12)CCCC3	1.6	225.9*	112.5	-13.8	99.3	1.2
COCCCN1C(=O)/C(=C/c2ccc(CNS(=O)(=O)c3ccccc3)o2)C(C(=O)OC)=C1C	18.9	2.4	93.2	4.2	88.0	0.93
COCCN(CCOC)C(=O)c1cc2c(=O)n3ccccc3nc2s1	-10.8	31.0	107.7	-8.4	113.6	1.12
COc1ccc2c(c1OC)C(=O)N1c3ccccc3COC21 (configuration not stated)	11.8	81.9	147.7*	-52.1	93.2	4.4*
Nc1cccc(-c2nc3cc(S(=O)(=O)c4ccc5oc(-c6cccc(N)c6)nc5c4)ccc3o2)c1	10.4	-17.4	105.8	-6.5	93.0	1.04
Cc1sc2ncnc(Sc3nnnn3-c3ccccc3)c2c1C	9.3	-5.3	94.8	5.7	94.2	3.93*
Cc1ccsc1C(=O)NNC(=O)C1CC=CCC1C(=O)O (configuration not stated)	-6.1	58.3	143.5*	-49.5	107.6	1.51
COc1ccc(-c2n(CC(=O)OC3CC(C)CCC3C(C)C)c3ccccc3[n+]2C)cc1 (configuration not stated)	51.9*	-14.4	46.4	56.6*	57.5	0.37
CN(c1cc(=O)n2ccccc2n1)C1CCCCC1	-2.5	20.4	104.8	-5.2	105.8	1.26
SMILES	STAT3 blocker	APP 5'UTR act	STAT1 act	STAT1 blocker	STAT3 act	NF-kB expr up
CCC(C)N1CNc2c(c(=O)[nH]c(=S)n2-c2cccc(C)c2)C1 (configuration not stated)	0.9	3.7	96.6	2.2	103.1	0.99
O=C(CSc1nnc(-c2ccc(O)cc2)o1)Nc1ccc2c(c1)OCCO2	20.8	135.3*	101.3	-1.4	85.2	1.92
Cc1ccc(-c2nc(-c3cccnc3)no2)cc1	29.3	104.8	122.3	-24.2	78.0	6.27*
Cc1ccc(N2CS(=O)(=O)/C(=C/N(C)C)C2=O)cc1	-0.8	99.1	150.3*	-54.7	105.0	1.85
Cc1ccc(-c2cc3ccccc3nc2N2CCCC2)cc1	-8.0	10.9	97.7	2.5	111.4	1.05
CC1CCC2(CC1)OCC1(CCC3(COC4(CCC(C)CC4)OC3)C1=O)CO2 (configuration not stated)	0.8	-12.0	102.0	-3.7	100.4	1.18
CC(=O)CSc1ccc(C(=O)O)cn1	-5.8	14.7	112.6	-14.2	109.4	1.06
Cc1nccc2oc(=O)c(NC(=O)c3ccc(Cl)cc3)cc12	23.6	-21.5	103.7	-5.1	82.1	2.11
COc1ccc(N2CS(=O)CC2=O)cc1 (configuration not stated)	2.5	-10.2	106.0	-8.4	107.6	1.34
CN(C)c1ccc(N=C/C=C2\N(C)c3ccccc3C2(C)C)cc1	0.8	142.8*	125.2	-28.2	100.5	1.01
O=C(Nc1nnc(C2CC2)s1)c1cc([N+](=O)[O-])ccc1N1CCCCC1	-6.3	-4.7	94.0	5.9	106.3	1.39
CCOC(=O)c1c(OCC)[nH]c2c1cc(O)c1ccccc12	4.9	-16.6	106.1	-6.7	99.3	0.86
COc1ccc(NC(=O)c2cccnc2)c([N+](=O)[O-])c1	15.9	-21.2	97.3	1.4	87.8	1.32
CCOc1ccccc1/C=N/NC(=O)CNC(=O)c1cccs1	10.9	9.3	91.3	6.3	94.8	1.43
Nc1nc2ccc(C(=O)Nc3ccccc3)cc2s1	-60.6	87.6	147.6*	-52.0	156.1*	2.62
CNc1nc(CC(C)=O)ns1	4.9	-0.6	90.5	10.3	98.0	1.36
CSc1nc2ccc(NC(=O)c3nn(C(C)C)c(=O)c4ccccc34)cc2s1	17.1	4.4	99.5	0.6	84.4	0.76
O=C1NC(=O)/C(=C/c2ccc(O)cc2)S1	-22.5	16.6	130.2*	-31.9	128.1	1.9
CN(Cc1ccsc1)C(=O)CCc1nnc(CCCc2ccccc2)o1	-2.1	43.8	133.3*	-37.4	106.4	2.7
COC(=O)c1ccc(NC(=O)C(=O)c2cccn2C)cc1	78.9*	1.2	55.9	46.8*	36.5	8.43*
CC(=O)OCCCNc1cc(Sc2nc3ccccc3s2)c2nonc2c1[N+](=O)[O-]	-5.9	1.5	131.6*	-34.3	109.7	1.09
CN(CCOC(=O)/C=C/c1ccco1)Cc1ccccc1	12.3	1.8	97.7	0.5	95.3	1.03
CC(C)=CCN1CCNC(=O)C1CC(=O)NCc1nc(C)c(C)s1 (configuration not stated)	-4.3	27.5	100.0	-1.7	107.7	1.44
c1ccc(-c2noc(-c3ccncc3)n2)nc1	33.7	103.5	123.5	-26.0	71.9	2.01

Assay outcomes from PubChem BioAssay.
